Data published in ChEMBL document CHEMBL4406907, “Exploration of zinc-binding groups for the design of inhibitors for the oxytocinase subfamily of M1 aminopeptidases” (Bioorg Med Chem, 2019).

What was measured:
[1] = target: T1, Endoplasmic reticulum aminopeptidase 2 (Homo sapiens, UniProt Q6P179); assay: Competitive inhibition of human recombinant ERAP2 expressed in baculovirus infected sf9 cells using R-AMC as substrate incubated for 5 to 10 mins by Michaelis-Menten analysis
[2] = target: T1, Endoplasmic reticulum aminopeptidase 2; assay: Inhibition of human recombinant ERAP2 expressed in baculovirus infected Sf9 cells using omniMMP fluorogenic substrate incubated for 5 to 10 mins by fluorescence spectrophotometry analysis
[3] = target: T2, Endoplasmic reticulum aminopeptidase 1 (Homo sapiens, UniProt Q9NZ08); assay: Competitive inhibition of human recombinant ERAP1 expressed in baculovirus infected sf9 cells using L-AMC as substrate incubated for 5 to 10 mins by Michaelis-Menten analysis
T2 sequence (Q9NZ08 whole entry): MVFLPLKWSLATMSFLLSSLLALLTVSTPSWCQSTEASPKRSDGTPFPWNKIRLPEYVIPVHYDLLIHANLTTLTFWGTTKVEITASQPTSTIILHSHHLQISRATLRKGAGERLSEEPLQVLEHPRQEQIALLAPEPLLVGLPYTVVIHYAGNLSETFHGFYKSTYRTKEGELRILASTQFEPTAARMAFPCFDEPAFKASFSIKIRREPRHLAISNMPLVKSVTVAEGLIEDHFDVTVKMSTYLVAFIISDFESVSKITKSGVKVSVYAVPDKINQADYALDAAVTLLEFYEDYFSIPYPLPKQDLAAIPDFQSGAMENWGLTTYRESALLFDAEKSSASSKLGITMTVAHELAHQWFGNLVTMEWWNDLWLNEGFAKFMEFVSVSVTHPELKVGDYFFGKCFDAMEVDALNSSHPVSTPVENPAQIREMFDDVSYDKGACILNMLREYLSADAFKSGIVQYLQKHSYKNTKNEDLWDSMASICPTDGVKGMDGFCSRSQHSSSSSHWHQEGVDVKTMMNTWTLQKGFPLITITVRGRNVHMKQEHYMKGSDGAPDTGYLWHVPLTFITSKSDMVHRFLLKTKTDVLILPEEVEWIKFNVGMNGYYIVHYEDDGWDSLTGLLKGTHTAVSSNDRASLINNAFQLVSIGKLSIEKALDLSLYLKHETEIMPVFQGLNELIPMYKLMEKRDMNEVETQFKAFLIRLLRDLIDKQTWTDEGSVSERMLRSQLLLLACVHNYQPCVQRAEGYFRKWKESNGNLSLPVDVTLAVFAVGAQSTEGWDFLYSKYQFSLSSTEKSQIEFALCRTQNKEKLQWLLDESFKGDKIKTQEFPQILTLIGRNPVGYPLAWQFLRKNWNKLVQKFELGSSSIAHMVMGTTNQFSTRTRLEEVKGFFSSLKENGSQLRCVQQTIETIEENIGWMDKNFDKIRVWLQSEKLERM
Method in brief: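 ERAP1 (recombinant, as described previously) at 10 nM with L-AMC as substrate. Michaelis-Menten analysis as previously described. Ki for competitive inhibition derived using a KM for L-AMC of 546 μM.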

[4] = target: T2, Endoplasmic reticulum aminopeptidase 1; assay: Inhibition of human recombinant ERAP1 expressed in baculovirus infected Sf9 cells using omniMMP fluorogenic substrate incubated for 5 to 10 mins by fluorescence spectrophotometry analysis
[5] = system: Insulin-regulated aminopeptidase (Homo sapiens); assay: Inhibition of human recombinant IRAP expressed in baculovirus infected Sf9 cells using omniMMP fluorogenic substrate incubated for 5 to 10 mins by fluorescence spectrophotometry analysis

T1 sequence (Q6P179 whole entry): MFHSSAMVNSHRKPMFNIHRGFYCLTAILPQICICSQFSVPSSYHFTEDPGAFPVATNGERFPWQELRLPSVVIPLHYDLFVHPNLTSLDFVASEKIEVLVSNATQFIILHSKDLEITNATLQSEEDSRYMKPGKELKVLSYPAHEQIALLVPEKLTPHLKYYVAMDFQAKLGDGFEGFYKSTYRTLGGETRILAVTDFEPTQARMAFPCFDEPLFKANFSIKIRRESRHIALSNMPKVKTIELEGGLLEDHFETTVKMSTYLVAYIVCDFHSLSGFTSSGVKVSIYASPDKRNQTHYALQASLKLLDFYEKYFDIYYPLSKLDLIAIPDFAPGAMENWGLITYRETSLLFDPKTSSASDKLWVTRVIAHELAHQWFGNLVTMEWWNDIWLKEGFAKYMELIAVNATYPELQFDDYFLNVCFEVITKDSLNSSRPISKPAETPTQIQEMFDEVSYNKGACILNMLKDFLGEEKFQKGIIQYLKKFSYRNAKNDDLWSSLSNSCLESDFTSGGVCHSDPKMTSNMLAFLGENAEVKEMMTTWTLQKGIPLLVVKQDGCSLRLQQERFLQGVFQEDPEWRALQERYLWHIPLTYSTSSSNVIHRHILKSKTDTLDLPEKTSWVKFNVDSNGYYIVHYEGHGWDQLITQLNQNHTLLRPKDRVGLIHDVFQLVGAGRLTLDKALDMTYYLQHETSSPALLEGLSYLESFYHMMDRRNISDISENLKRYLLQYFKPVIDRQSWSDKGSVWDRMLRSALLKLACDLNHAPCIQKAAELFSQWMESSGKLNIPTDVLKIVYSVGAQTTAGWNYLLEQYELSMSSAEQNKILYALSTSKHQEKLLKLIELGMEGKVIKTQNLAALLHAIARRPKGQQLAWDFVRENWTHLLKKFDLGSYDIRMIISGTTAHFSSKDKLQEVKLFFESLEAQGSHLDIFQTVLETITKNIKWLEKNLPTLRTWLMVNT

SMILES | Ki [1] [µM] | IC50 [2] [µM] | Ki [3] [µM] | IC50 [4] [µM] | inhibition [5]
O=C(Cn1cccc(O)c1=O)N[C@@H](Cc1c[nH]c2ccccc12)C(=O)OCc1ccccc1 | 0.7 | 10.3 | 18.5 | 20.2 | 
N[C@@H](CCc1ccccc1)C(=O)NNc1ccc(C(=O)N[C@@H](Cc2c[nH]c3ccccc23)C(=O)OCc2ccccc2)cc1 |  | > 10 | 4.7 | 11.9 | 
O=C(Cn1cccc(O)c1=O)NCCc1ccc(-c2ccccc2)cc1 | 27.4 | 50.3 | 17.5 | 19.1 | 
CCCC[C@H](N)C(=O)Nc1cccc(C(=O)N[C@@H](Cc2c[nH]c3ccccc23)C(=O)OCc2ccccc2)c1 |  | > 10 |  | > 100 | 
CCCC[C@H](N)C(=O)NNc1ccc(C(=O)N[C@@H](Cc2c[nH]c3ccccc23)C(=O)OCc2ccccc2)cc1 | 1.2 | 2.2 | 10.9 | 11.9 | Dose-dependent effect
CCCC[C@H](N)C(=O)Nc1ccc(C(=O)N[C@@H](Cc2c[nH]c3ccccc23)C(=O)OCc2ccccc2)cc1 | 4.8 | 8.8 |  | > 100 | 
CC(C)[C@H](NC(=O)Cn1cccc(O)c1=O)C(=O)OCc1ccccc1 | 4.9 | 8.9 | 44 | 48.5 | 
CCCC[C@H](N)C(=O)Nc1cc(C(=O)N[C@@H](Cc2c[nH]c3ccccc23)C(=O)OCc2ccccc2)ccn1 |  | > 10 |  | > 10 | 
O=C(Cn1cccc(O)c1=O)NCCc1c[nH]c2ccccc12 | 17.7 | 31.3 |  |  | 
COc1cccn(CC(=O)NCCc2ccc(-c3ccccc3)cc2)c1=S | 17.4 | 31.9 | 23.4 | 25.6 | 
CCCC[C@H](N)C(=O)NNc1cccc(C(=O)N[C@@H](Cc2c[nH]c3ccccc23)C(=O)OCc2ccccc2)c1 | 4.3 | 7.9 |  | > 10 | 
